Here are results for eleven compounds from ChEMBL document CHEMBL2321800, “Design and synthesis of new bifunctional sigma-1 selective ligands with antioxidant activity” (J Med Chem, 2013).

Assay [1] is described as follows: Displacement of [3H]DTG from sigma2 receptor in guinea pig brain membrane after 120 mins by liquid scintillation counting analysis. The class given is cell membranes, Cavia porcellus. A digest of the protocol:
(§1)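 Guinea pig brain membranes with 3 nM [3H]DTG (Kd 11 nM) plus 400 nM (+)-SKF10,047 to mask sigma1 sites. Nonspecific binding with 5 µM DTG. 50 mM Tris-HCl pH 8.0, 120 min at room temperature. Filtration, scintillation counting, Ki computed; three determinations. Ratio taken from sigma2 and sigma1 Ki values.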

For another assay, the species on record is Cavia porcellus. The assay is described as follows: Selectivity ratio of Ki for guinea pig sigma2 receptor to Ki for guinea pig sigma1 receptor. A digest of the protocol: as §1
The target of assay [2] is Sigma non-opioid intracellular receptor 1 (Cavia porcellus, UniProt Q60492). The assay is described as follows: Displacement of [3H]-(+)-pentazocine from sigma1 receptor in guinea pig brain membrane after 150 mins by liquid scintillation counting analysis. The class given is cell membranes.
Assay [3] deals with Rattus norvegicus. The assay is described as follows: Reduction of (-)-U50488H-induced basal tail flick latency in Sprague-Dawley rat at 1 mg/kg, sc after 30 to 90 mins by radiant heat tail flick test. Format: functional, organism-based. On the set-up: dose 1 mg/kg. A digest of the protocol: (§2)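 Male Sprague-Dawley rats (180-200 g), habituated the day before; radiant heat (infrared) aimed at lower third of tail, 25±1 °C. Basal latency 3-4 s, mean of three readings at 5 min intervals; 10 s cut-off. Drugs sc; tail-flick latency read 30, 45, 60, 75 and 90 min after injection. n=8-10, mean ± SD, two-way ANOVA with Duncan post-hoc.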

For assay [4], the species on record is Rattus norvegicus. The assay is described as follows: Antioxidant activity in rat brain mitochondria assessed as restoration of Ca2+/phosphate induced sulfhydryl group oxidation at 50 uM after 15 mins by mitochondrial thiol oxidation assay. Format: functional. A digest of the protocol:
(§3)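 After 15 min under swelling conditions (1 mg/ml; Ca2+ 50 µM liver, 100 µM brain; succinate/rotenone, 1 mM phosphate, 20 °C), mitochondria were pelleted and solubilized in pH 8.3 EDTA/Tris/1% SDS with DTNB. Thiols read at 412 nm and given as percent reduced SH groups. Five independent experiments; ANOVA and Student's t-test.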

The species entered for assay [5] is Rattus norvegicus. In words: Antioxidant activity in rat brain mitochondria assessed as inhibition of Ca2+/phosphate induced mitochondrial permeability transition at 25 to 50 uM by spectrophotometry. Format: functional. A digest of the protocol:
(§4)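 Mitochondria from rat liver (50 µM Ca2+) or cerebral cortex (Ficoll-purified; 100 µM Ca2+) at 1 mg protein/ml, 20 °C, in 200 mM sucrose, 10 mM HEPES pH 7.4, 5 mM succinate, 1 mM phosphate, 1.25 µM rotenone. Swelling followed as fall in apparent absorbance at 540 nm. Five runs.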

The species named for assay [6] is Rattus norvegicus. The assay is described as follows: Antioxidant activity in rat liver mitochondria assessed as restoration of Ca2+/phosphate induced sulfhydryl group oxidation at 25 to 50 uM after 15 mins by mitochondrial thiol oxidation assay. The class given is functional. A digest of the protocol:
as §3

The species named for assay [7] is Rattus norvegicus. In words: Antioxidant activity in rat liver mitochondria assessed as inhibition of Ca2+/phosphate induced mitochondrial swelling at 50 uM by spectrophotometry. The class given is functional. A digest of the protocol: as §4
Assay [8] is filed under the species Rattus norvegicus. The assay is described as follows: Antioxidant activity in rat liver mitochondria assessed as inhibition of Ca2+/phosphate induced mitochondrial swelling at 25 uM by spectrophotometry. The class given is functional. A digest of the protocol: as §4
Assay [9] relates to Rattus norvegicus. In words: Antinociceptive activity in Sprague-Dawley rat assessed as basal tail flick latency at 1 mg/kg, sc by radiant heat tail flick test. The class given is functional, organism-based. On the set-up: dose 1 mg/kg. A digest of the protocol:
as §2

Assay [10] is filed under the species Rattus norvegicus. In words: Antioxidant activity in rat brain mitochondria assessed as restoration of Ca2+/phosphate induced sulfhydryl group oxidation at 3 mM after 15 mins by mitochondrial thiol oxidation assay. Format: functional. A digest of the protocol:
as §3

For assay [11], the species on record is Rattus norvegicus. In words: Antioxidant activity in rat brain mitochondria assessed as inhibition of Ca2+/phosphate induced mitochondrial swelling by spectrophotometry. Format: functional.
For assay [12], the species on record is Rattus norvegicus. In words: Antioxidant activity in rat liver mitochondria assessed as restoration of Ca2+/phosphate induced sulfhydryl group oxidation at 3 mM after 15 mins by mitochondrial thiol oxidation assay. Format: functional. A digest of the protocol:
as §3

Calls of active or inactive are those of the source.

Sigma non-opioid intracellular receptor 1, sequence (Q60492 whole entry): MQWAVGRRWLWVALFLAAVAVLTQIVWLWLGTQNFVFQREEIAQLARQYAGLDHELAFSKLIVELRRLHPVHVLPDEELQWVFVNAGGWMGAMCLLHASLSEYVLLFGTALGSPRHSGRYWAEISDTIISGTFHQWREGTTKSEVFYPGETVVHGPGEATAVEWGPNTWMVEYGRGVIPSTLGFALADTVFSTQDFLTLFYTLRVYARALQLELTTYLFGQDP

With `O=C(CCCCC1CCSS1)N1CCN(CCc2ccccc2)CC1` (stereo not given), the Ki in assay [1] is 209 nM; in [2], 8.4 nM. In addition, in the assay listed under Cavia porcellus, the Ratio Ki was found to be 24.8.

Regarding `O=C(CCCCC1CCSS1)OC1CCN(Cc2ccccc2)CC1` (stereo not given), the result with Rattus norvegicus [3], in the assay listed under Rattus norvegicus [4] and in the assay filed under Rattus norvegicus [6] was Active. For the same compound, the inhibition entry in the assay listed under Rattus norvegicus [5], in the assay filed under Rattus norvegicus [7] and in the assay filed under Rattus norvegicus [8] was “Active” in each case. The outcome in the assay with Rattus norvegicus [9] was inactive. Moreover, the Ki in assay [1] turned out to be 2300 nM; in [2] it was 5.56 nM. Moreover, the Ratio Ki in the assay listed under Cavia porcellus came out at 414.

Consider `O=C(CCCCC1CCSS1)OC1CCN(CCCc2ccccc2)CC1` (stereo not given), for which the Ki in assay [1] came to 101 nM; in assay [2], 25.7 nM. Moreover, the Ratio Ki in the assay filed under Cavia porcellus amounted to 3.9.

Take `OC[C@@H](O)[C@@H](S)CS`: the outcome in the assay listed under Rattus norvegicus [10] and in the assay listed under Rattus norvegicus [12] was Active. Besides, the inhibition entry in the assay filed under Rattus norvegicus [11] was “inactive”. The inhibition result in the assay filed under Rattus norvegicus [7] was “Active”.

For the compound `CN1CCN(C(=O)CCCCC2CCSS2)CC1` (stereo not given), the Ki in [1] was 21000 nM; in [2], 115 nM. Besides, in the assay listed under Cavia porcellus, the Ratio Ki came out at 183.

For the compound `O=C(CCCCC1CCSS1)OC1CCN(CC2CCCCC2)CC1` (stereo not given), the Ki in assay [1] was 14 nM; in [2], 1.14 nM. Besides, the Ratio Ki in the assay listed under Cavia porcellus stood at 12.3.

In the case of `O=C(CCCCC1CCSS1)OC1CCN(CCc2ccccc2)CC1` (stereo not given), the figures for the Ki in [1] and in assay [2] were 160 nM and 13.5 nM, respectively. Moreover, the Ratio Ki in the assay listed under Cavia porcellus was found to be 11.8.

Take `O=C(CCCCC1CCSS1)N1CCN(C2CCCCC2)CC1` (stereo not given): the Ki in assay [1] worked out at 11.2 nM; in assay [2], 0.4 nM. Besides, the Ratio Ki in the assay filed under Cavia porcellus was 28.

As for `O=C(CCCCC1CCSS1)N1CCN(CCCc2ccccc2)CC1` (stereo not given), the figures for the Ki in [1] and in assay [2] were 91.6 nM and 10 nM, respectively. The Ratio Ki in the assay listed under Cavia porcellus amounted to 9.16.

On to `Nc1ncnc2c1ncn2[C@@H]1O[C@H](COP(=O)(O)OP(=O)(O)O)[C@@H](O)[C@H]1O`, for which the inhibition entry in the assay listed under Rattus norvegicus [11] and in the assay filed under Rattus norvegicus [7] was “Active” each time.

For the compound `O=C(CCCCC1CCSS1)N1CCN(Cc2ccccc2)CC1` (stereo not given), the figures for the inhibition constant (Ki) in assay [1] and in assay [2] were 637 nM and 1.8 nM, respectively. Further, in the assay filed under Cavia porcellus, the Ratio Ki is 354.
